Results taken from PMC3611965 (Nuclear medicine and biology, 2012).
Several values for one entry are separate records, joined by “and”; a condition that tells them apart may be missing. Equal values may be shown once. Read-outs that look alike come from different tables or passages of the source.

Columns and labels:
FAAH [1] = conditions: human studies; ref [23]; cited from earlier work
FAAH [2] = conditions: rhesus monkeys; ref [23]; cited from earlier work
FAAH [3] = target: T1, FAAH (Rattus norvegicus, UniProt P97612); assay: dynamic PET imaging in rats, baseline and blocked; assay type: in vivo
T1 sequence (P97612 1-579): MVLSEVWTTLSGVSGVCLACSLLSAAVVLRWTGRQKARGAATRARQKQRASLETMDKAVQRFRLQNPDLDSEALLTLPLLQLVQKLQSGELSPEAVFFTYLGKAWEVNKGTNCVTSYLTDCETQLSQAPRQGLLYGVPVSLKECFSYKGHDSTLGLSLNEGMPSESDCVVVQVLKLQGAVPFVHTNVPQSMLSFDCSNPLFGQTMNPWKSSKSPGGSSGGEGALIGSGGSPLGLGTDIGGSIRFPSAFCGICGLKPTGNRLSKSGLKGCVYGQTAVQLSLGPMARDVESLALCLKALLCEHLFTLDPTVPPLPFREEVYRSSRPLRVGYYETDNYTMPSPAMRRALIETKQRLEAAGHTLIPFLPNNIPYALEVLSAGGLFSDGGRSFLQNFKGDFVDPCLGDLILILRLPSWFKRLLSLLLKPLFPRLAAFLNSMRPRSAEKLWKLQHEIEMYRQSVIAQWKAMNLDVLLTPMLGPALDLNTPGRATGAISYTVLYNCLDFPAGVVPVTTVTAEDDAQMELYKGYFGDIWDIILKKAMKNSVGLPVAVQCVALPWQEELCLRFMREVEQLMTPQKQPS
Method in brief: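 Male Sprague–Dawley rats (345±28 g) with jugular vein cannulas, held under ~2% isoflurane/O2 with respiration kept at 45–65 breaths/min and heat-lamp warming. The 18F-labelled test compound was given IV via tail vein (1.5462±0.4130 mCi) and brain scanned dynamically for 90 min in 16 frames. Blocked rats received an FAAH inhibitor 1 mg/kg p.o. 1 h before. Blood and plasma were sampled at 1–90 min. Images were atlas-registered for TACs and SUV.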

log P7.4 measurement = assay type: physicochemical; conditions: n-octanol/DPBS pH 7.4; measured in quadruplicate
Method in brief: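 18F-labelled test compound (15–30 μCi) was partitioned between presaturated n-octanol and DPBS (0.1 M, pH 7.4) by vortexing 60 s and centrifuging at 4000 rpm for 2 min. The octanol phase was washed with fresh DPBS three times, then re-partitioned against fresh DPBS in four successive sets. Triplicate aliquots of each phase were gamma-counted. LogP7.4 = log[(octanol counts×20)/DPBS counts].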

FAAH [4] = target: T1, FAAH; assay: brain biodistribution of [18F]PF-9811 in rats, baseline and blocked; assay type: in vivo; conditions: for SUV±standard deviation, Bone: N=2; for SUV±standard deviation, Blood / SUV±standard deviation, Brain stem / SUV±standard deviation, Cerebellum / SUV±standard deviation, Cortex / SUV±standard deviation, Hippocampus / SUV±standard deviation, Hypothalamus / SUV±standard deviation, Liver / SUV±standard deviation, Rest of brain / SUV±standard deviation, Striatum / SUV±standard deviation, Thalamus: N=4
[5] = rats; ref [20],[21]; cited from earlier work
[6] = system: FAAH relative to other serine hydrolases; conditions: competitive ABPP; ref [20],[21]; cited from earlier work
FAAH [7] = target: T1, FAAH; conditions: cited from earlier work
[8] = 10 min, blocked: 4 1 mg/kg oral 1 h prior
[9] = 10 min post injection, baseline
[10] = 60 min, blocked: 4 1 mg/kg oral 1 h prior
[11] = 60 min post injection, baseline
[12] = 90 min, blocked: 4 1 mg/kg oral 1 h prior
[13] = 90 min, pretreatment with 4 1 mg/kg p.o.
[14] = 90 min post injection, baseline
[15] = biodistribution 90 min, baseline vs blocking

CN(C)C(=O)[C@H]1C[C@@H]1c1ccc(-c2ncn([11CH3])c2Sc2ccc(Cl)cn2)cc1 [[^11 C]MK-3168]
brain uptake (PET) (FAAH [1]): high brain uptake
brain uptake (PET) (FAAH [2]): Heterogeneous, specific brain uptake

O=C(Nc1cccnn1)N1CCC(=Cc2cccc(Oc3ccc(OCC[18F])cn3)c2)CC1 [[^18F]PF-9811]
decreased uptake in blocking experiments, hippocampus (FAAH [3]; PET, end of 90 min, 4 1 mg/kg p.o. 1 h prior): ~40%
PET uptake (SUV), hippocampus and cortex (FAAH [3]; baseline, 90 min): ~0.8 SUV
logP7.4 (log P7.4 measurement): 3.14±0.02 and 3.14
SUV±standard deviation, Bone (FAAH [4]; [8]): 0.332±0.010 SUV
SUV±standard deviation, Blood (FAAH [4]; [8]): 1.031±0.069 SUV
SUV±standard deviation, Brain stem (FAAH [4]; [8]): 0.313±0.011 SUV
SUV±standard deviation, Cerebellum (FAAH [4]; [8]): 0.291±0.008 SUV
SUV±standard deviation, Cortex (FAAH [4]; [8]): 0.265±0.014 SUV
SUV±standard deviation, Hippocampus (FAAH [4]; [8]): 0.282±0.014 SUV
SUV±standard deviation, Hypothalamus (FAAH [4]; [8]): 0.351±0.024 SUV
SUV±standard deviation, Liver (FAAH [4]; [8]): 7.725±0.701 SUV
SUV±standard deviation, Rest of brain (FAAH [4]; [8]): 0.294±0.018 SUV
SUV±standard deviation, Striatum (FAAH [4]; [8]): 0.309±0.028 SUV
SUV±standard deviation, Thalamus (FAAH [4]; [8]): 0.304±0.020 SUV
SUV±standard deviation, Bone (FAAH [4]; [9]): 0.180±0.001 SUV
SUV±standard deviation, Blood (FAAH [4]; [9]): 0.224±0.070 SUV
SUV±standard deviation, Brain stem (FAAH [4]; [9]): 0.319±0.029 SUV
SUV±standard deviation, Cerebellum (FAAH [4]; [9]): 0.666±0.017 SUV
SUV±standard deviation, Cortex (FAAH [4]; [9]): 0.596±0.030 SUV
SUV±standard deviation, Hippocampus (FAAH [4]; [9]): 0.579±0.018 SUV
SUV±standard deviation, Hypothalamus (FAAH [4]; [9]): 0.410±0.027 SUV
SUV±standard deviation, Liver (FAAH [4]; [9]): 14.179±3.336 SUV
SUV±standard deviation, Rest of brain (FAAH [4]; [9]): 0.471±0.038 SUV
SUV±standard deviation, Striatum (FAAH [4]; [9]): 0.427±0.021 SUV
SUV±standard deviation, Thalamus (FAAH [4]; [9]): 0.382±0.051 SUV
SUV±standard deviation, Bone (FAAH [4]; [10]): 0.391±0.088 SUV
SUV±standard deviation, Blood (FAAH [4]; [10]): 0.747±0.191 SUV
SUV±standard deviation, Brain stem (FAAH [4]; [10]): 0.264± 0.076 SUV
SUV±standard deviation, Cerebellum (FAAH [4]; [10]): 0.248± 0.076 SUV
SUV±standard deviation, Cortex (FAAH [4]; [10]): 0.219±0.068 SUV
SUV±standard deviation, Hippocampus (FAAH [4]; [10]): 0.233±0.076 SUV
SUV±standard deviation, Hypothalamus (FAAH [4]; [10]): 0.260± 0.088 SUV
SUV±standard deviation, Liver (FAAH [4]; [10]): 4.488±1.343 SUV
SUV±standard deviation, Rest of brain (FAAH [4]; [10]): 0.239±0.071 SUV
SUV±standard deviation, Striatum (FAAH [4]; [10]): 0.255±0.082 SUV
SUV±standard deviation, Thalamus (FAAH [4]; [10]): 0.251±0.074 SUV
SUV±standard deviation, Bone (FAAH [4]; [11]): 0.133±0.058 SUV
SUV±standard deviation, Blood (FAAH [4]; [11]): 0.063±0.012 SUV
SUV±standard deviation, Brain stem (FAAH [4]; [11]): 0.331±0.041 SUV
SUV±standard deviation, Cerebellum (FAAH [4]; [11]): 0.751±0.094 SUV
SUV±standard deviation, Cortex (FAAH [4]; [11]): 0.674±0.109 SUV
SUV±standard deviation, Hippocampus (FAAH [4]; [11]): 0.673±0.118 SUV
SUV±standard deviation, Hypothalamus (FAAH [4]; [11]): 0.426± 0.045 SUV
SUV±standard deviation, Liver (FAAH [4]; [11]): 17.346±4.789 SUV
SUV±standard deviation, Rest of brain (FAAH [4]; [11]): 0.555±0.081 SUV
SUV±standard deviation, Striatum (FAAH [4]; [11]): 0.441±0.073 SUV
SUV±standard deviation, Thalamus (FAAH [4]; [11]): 0.374±0.045 SUV
SUV±standard deviation, Bone (FAAH [4]; [12]): 0.472±0.133 SUV
SUV±standard deviation, Blood (FAAH [4]; [12]): 0.703±0.117 SUV
SUV±standard deviation, Brain stem (FAAH [4]; [12]): 0.246± 0.050 SUV
SUV±standard deviation, Cerebellum (FAAH [4]; [12]): 0.249± 0.065 SUV
SUV±standard deviation, Cortex (FAAH [4]; [12]): 0.216±0.055 SUV
SUV±standard deviation, Hippocampus (FAAH [4]; [12]): 0.234±0.061 SUV
SUV±standard deviation, Hypothalamus (FAAH [4]; [12]): 0.257±0.079 SUV
SUV±standard deviation, Liver (FAAH [4]; [12]): 4.165±0.664 SUV
SUV±standard deviation, Rest of brain (FAAH [4]; [12]): 0.231±0.055 SUV
SUV±standard deviation, Striatum (FAAH [4]; [12]): 0.240±0.065 SUV
SUV±standard deviation, Thalamus (FAAH [4]; [12]): 0.238±0.058 SUV
increase in signal in the blood on blocking (FAAH [4]; [13]): 12 fold
reduction of signal in the liver on blocking (FAAH [4]; [13]): 74%
SUV±standard deviation, Bone (FAAH [4]; [14]): 0.159±0.001 SUV
SUV±standard deviation, Blood (FAAH [4]; [14]): 0.061±0.009 SUV
SUV±standard deviation, Brain stem (FAAH [4]; [14]): 0.391± 0.040 SUV
SUV±standard deviation, Cerebellum (FAAH [4]; [14]): 0.857±0.144 SUV
SUV±standard deviation, Cortex (FAAH [4]; [14]): 0.789±0.096 SUV
SUV±standard deviation, Hippocampus (FAAH [4]; [14]): 0.770±0.126 SUV
SUV±standard deviation, Hypothalamus (FAAH [4]; [14]): 0.545±0.126 SUV
SUV±standard deviation, Liver (FAAH [4]; [14]): 16.116±4.670 SUV
SUV±standard deviation, Rest of brain (FAAH [4]; [14]): 0.612±0.088 SUV
SUV±standard deviation, Striatum (FAAH [4]; [14]): 0.573±0.081 SUV
SUV±standard deviation, Thalamus (FAAH [4]; [14]): 0.544± 0.063 SUV
specific to non-specific binding ratio, cerebellum (FAAH [4]; [15]): 2.4
specific to non-specific binding ratio, cortex (FAAH [4]; [15]): 2.6
specific to non-specific binding ratio, hippocampus (FAAH [4]; [15]): 2.3
uptake in rat brain (SUV) (FAAH [4]; biodistribution, 90 min, baseline): ~0.8 SUV
defluorination (as determined by bone uptake) (FAAH [4]; rats): minimal

O=C(Nc1cccnn1)N1CCC(=Cc2cccc(Oc3ccc(C(F)(F)F)cn3)c2)CC1 [compound 4]
oral bioavailability [5]: 88%
selectivity for FAAH relative to other serine hydrolases [6]: exquisite selectivity
FAAH inhibition at blocking dose (FAAH [7]; p.o. 1.0 mg/kg, ref [20]): fully inhibit
duration of sustained inhibition of brain FAAH activity, maximal elevations of brain AEA and efficacy in rat models of acute inflammatory pain (FAAH [7]; single oral administration 1 mg/kg, ref [15],[20]): at least 24 h
